Test results published in ChEMBL document CHEMBL1149745, “An antiplatelet aggregation principle and X-ray structural analysis of cis-khellactone diester from Peucedanum japonicum” (1992).

Legend:
Type in all cases: functional, Oryctolagus cuniculus, Platelet
[1] = Antiplatelet aggregation activity in ADP-induced rabbit platelets assessed as aggregation at 100 ug/ml
Outline: (§1)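 Platelets preincubated 3 min at 37° with test agent (100 µg/ml) or 0.5% DMSO as control, then challenged with an inducer: ADP 20 µM, PAF 2 ng/ml, arachidonic acid 100 µM, collagen 10 µg/ml. Percent aggregation reported as means ± S.E.M., n = 3–6, compared against the respective control.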

[2] = Antiplatelet aggregation activity in arachidonic acid-induced rabbit platelets assessed as aggregation at 100 ug/ml; outline: as §1
[3] = Antiplatelet aggregation activity in collagen-induced rabbit platelets assessed as aggregation at 100 ug/ml; outline: as §1
[4] = Antiplatelet aggregation activity in PAF-induced rabbit platelets assessed as aggregation at 100 ug/ml; outline: as §1

Which results are given for `CC(C)CC(=O)O[C@H]1c2c(ccc3ccc(=O)oc23)OC(C)(C)[C@H]1OC(=O)CC(C)C`?
Activity [1]: 8.8%; Activity [2]: 49.8%; Activity [3]: 39.3%; Activity [4]: 0%

What does the source list for `CC(C)=CC(=O)O[C@H]1c2c(ccc3ccc(=O)oc23)OC(C)(C)[C@H]1OC(=O)CC(C)C` (relative stereo)?
Activity [1]: 64%; Activity [2]: 76.3%; Activity [3]: 75.7%; Activity [4]: 57.4%

Which results are given for `CC(C)=CC(=O)O[C@H]1c2c(ccc3ccc(=O)oc23)OC(C)(C)[C@H]1OC(=O)C=C(C)C` (relative stereo)?
Activity [1]: 61.7%; Activity [2]: 43.6%; Activity [3]: 72.3%; Activity [4]: 73.2%
